According to ChEMBL document CHEMBL1156235, “A novel class of antihyperlipidemic agents with low density lipoprotein receptor up-regulation via the adaptor protein autosomal recessive hypercholesterolemia” (J Med Chem, 2010):
Converted amounts (≈) assume the structure as drawn. The source made the active and inactive calls. The rule behind the calls is not given here.

Key:
HepG2 [1] = experiment: Upregulation of LDL receptor expression in human HepG2 cells assessed as DiI-LDL uptake after 19 hrs; assay type: functional; details: HepG2, 19 h
Summary of the method: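 HepG2 cells were grown 2-3 days in DMEM/F-12 with 10% FBS, then given compound in medium with 10% delipoprotein serum for 19 h at 37 °C. DiI-labelled human LDL was then added for 5 h, with 30-50-fold unlabelled LDL defining nonspecific uptake. Specific fluorescence per protein is expressed as % of control. EC25 is the concentration giving 25% up-regulation (n = 1).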

[2] = molecular target: T1, Sterol O-acyltransferase 1 (Rattus norvegicus, UniProt O70536); experiment: Inhibition of rat macrophages ACAT
T1 sequence (O70536 whole entry): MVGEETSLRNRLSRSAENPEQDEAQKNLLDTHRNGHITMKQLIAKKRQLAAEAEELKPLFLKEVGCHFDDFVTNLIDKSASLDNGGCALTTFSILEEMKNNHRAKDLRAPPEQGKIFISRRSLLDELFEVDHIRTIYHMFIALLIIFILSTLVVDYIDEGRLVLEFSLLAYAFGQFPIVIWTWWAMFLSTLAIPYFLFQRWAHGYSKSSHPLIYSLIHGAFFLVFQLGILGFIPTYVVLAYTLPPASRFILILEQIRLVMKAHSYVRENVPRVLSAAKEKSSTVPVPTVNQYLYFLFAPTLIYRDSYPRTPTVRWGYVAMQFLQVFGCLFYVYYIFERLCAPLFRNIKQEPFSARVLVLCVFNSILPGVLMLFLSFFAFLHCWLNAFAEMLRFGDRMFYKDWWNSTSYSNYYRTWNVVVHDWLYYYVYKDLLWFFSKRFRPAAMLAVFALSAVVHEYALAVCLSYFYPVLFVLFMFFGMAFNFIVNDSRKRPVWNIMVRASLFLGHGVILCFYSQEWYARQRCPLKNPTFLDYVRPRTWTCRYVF
Summary of the method: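 ACAT was taken from rat macrophages, and inhibition was measured once (n = 1).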

Hamster [3] = experiment: Antihyperlipidemic activity in high-cholesterol diet fed hamster model assessed as reduction of plasma total LDL cholesterol level at 3 mg/kg, po administered qd for 7 days; assay type: functional, Cricetinae; set-up: scale not given: the % may be the effect or the level left
Summary of the method: (§1)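 Hamsters fed a rich diet for 1 week were dosed orally by gavage once daily for 1 week. Plasma total cholesterol and LDL-C were then measured. Values are mean ± SEM.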

Hamster [4] = experiment: Antihyperlipidemic activity in high-cholesterol diet fed hamster model assessed as reduction of plasma total cholesterol level at 1 mg/kg, po administered qd for 7 days; assay type: functional, Cricetinae; set-up: scale not given: the % may be the effect or the level left; summary of the method: as §1
Hamster [5] = experiment: Antihyperlipidemic activity in high-cholesterol diet fed hamster model assessed as reduction of plasma total LDL cholesterol level at 1 mg/kg, po administered qd for 7 days; assay type: functional, Cricetinae; set-up: scale not given: the % may be the effect or the level left; summary of the method: as §1
Hamster [6] = experiment: Antihyperlipidemic activity in high-cholesterol diet fed hamster model assessed as reduction of plasma total cholesterol level at 10 mg/kg, po administered qd for 7 days; assay type: functional, Cricetinae; set-up: scale not given: the % may be the effect or the level left; summary of the method: as §1
Hamster [7] = experiment: Antihyperlipidemic activity in high-cholesterol diet fed hamster model assessed as reduction of plasma total LDL cholesterol level at 10 mg/kg, po administered qd for 7 days; assay type: functional, Cricetinae; set-up: scale not given: the % may be the effect or the level left; summary of the method: as §1
HepG2 [8] = experiment: Increase of [125I]LDL cholesterol degradation in human HepG2 cells at 0.01 uM; assay type: functional
HepG2 [9] = experiment: Increase of [125I]LDL cholesterol degradation in human HepG2 cells at 0.1 uM; assay type: functional
HepG2 [10] = experiment: Increase of [125I]LDL cholesterol degradation in human HepG2 cells at 1 uM; assay type: functional
Hamster [11] = experiment: Antihyperlipidemic activity in high-cholesterol diet fed hamster model assessed as reduction of plasma total cholesterol level at 3 mg/kg, po administered qd for 7 days; assay type: functional, Cricetinae; set-up: scale not given: the % may be the effect or the level left; summary of the method: as §1
HepG2 [12] = experiment: Upregulation of LDL receptor expression in human HepG2 cells at 1 uM in presence of ARH-specific siRNA; assay type: functional, cell-based
[13] = Solubility in phosphate buffer at pH 7.4 by HPLC analysis; assay type: physicochemical
Summary of the method: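 Solubility in phosphate buffer was measured at room temperature, with the dissolved amount quantified by HPLC.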

HepG2 [14] = experiment: Increase of [125I]LDL cholesterol degradation in human HepG2 cells; assay type: functional, cell-based
Hamster [15] = experiment: Antihyperlipidemic activity in high-cholesterol diet fed po dosed hamster model assessed as reduction of plasma total cholesterol level administered qd for 7 days; assay type: functional, organism-based; details: Cricetinae; summary of the method: as §1
Hamster [16] = experiment: Antihyperlipidemic activity in high-cholesterol diet fed po dosed hamster model assessed as reduction of plasma total LDL cholesterol level administered qd for 7 days; assay type: functional, organism-based; details: Cricetinae; summary of the method: as §1
[17] = Cmax in hamster at 10 mg/kg; assay type: ADME, organism-based; set-up: dose 10 mg/kg; details: cricetinae, in vivo
Summary of the method: (§2)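 Male hamsters received a single oral dose of 10 mg/kg as the sodium salt, and serum drug concentration was followed over time. Values are mean ± SEM, n = 3.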

[18] = AUC (0 to 360 mins) in hamster at 10 mg/kg; assay type: ADME, organism-based; set-up: time < 6 hr, dose 10 mg/kg; details: cricetinae, plasma; summary of the method: as §2
Hamster [19] = experiment: Antihyperlipidemic activity in high-cholesterol diet fed hamster model assessed as reduction of plasma total cholesterol level at 30 mg/kg, po administered qd for 7 days; assay type: functional, Cricetinae; set-up: scale not given: the % may be the effect or the level left; summary of the method: as §1
Hamster [20] = experiment: Antihyperlipidemic activity in high-cholesterol diet fed hamster model assessed as reduction of plasma total LDL cholesterol level at 30 mg/kg, po administered qd for 7 days; assay type: functional, Cricetinae; set-up: scale not given: the % may be the effect or the level left; summary of the method: as §1

SMILES	EC25 (HepG2 [1])	IC50 [2]	solubility [13]	further results
COc1cccc(C2(C(=O)NS(=O)(=O)Oc3ccccc3C3CCCC3)CCN(c3ccccc3OC)CC2)c1	690 nM	> 1000 nM	–	–
COc1cccc(C2(C(=O)NS(=O)(=O)Oc3c(C(C)C)cccc3C(C)C)CCN(c3ncccn3)CC2)c1 [listing 1 of 2 here]	47 nM	> 1000 nM	–	Activity (Hamster [3]): -27%; Activity (Hamster [4]): -8%; Activity (Hamster [5]): -24%; Activity (Hamster [6]): -17%; Activity (Hamster [7]): -38%; Activity (HepG2 [8]): 119%; Activity (HepG2 [9]): 136%; Activity (HepG2 [10]): 140%; Activity (Hamster [11]): -12%
CC(C)c1c(C(=O)Nc2ccccc2)c(-c2ccccc2)c(-c2ccc(F)cc2)n1CC[C@@H](O)C[C@@H](O)CC(=O)O	–	–	–	Activity (HepG2 [12]): Active
CCCc1ccccc1OS(=O)(=O)NC(=O)C1(c2cccc(OC)c2)CCN(c2ccccc2OC)CC1	4070 nM	> 1000 nM	–	–
CC(C)c1cccc(C(C)C)c1OS(=O)(=O)NC(=O)C1(c2cccc(OCCO)c2)CCN(c2ncccn2)CC1	1500 nM	–	> 200 µg/mL	–
COc1cccc(C2(C(=O)NS(=O)(=O)Oc3c(C(C)C)cccc3C(C)C)CCN(c3nc4ccccc4s3)CC2)c1	260 nM	> 1000 nM	3 µg/mL (≈ 4.94 µM)	–
COc1cccc(C2(C(=O)NS(=O)(=O)Nc3c(C(C)C)cccc3C(C)C)CCN(c3ccccc3OC)CC2)c1	> 10000 nM	> 1000 nM	–	–
COc1cccc(C2(C(=O)NS(=O)(=O)Oc3c(C(C)C)cccc3C(C)C)CCN(c3ccccc3)CC2)c1	1520 nM	> 1000 nM	180 µg/mL (≈ 327 µM)	–
COc1cccc(C2(C(=O)N(C)S(=O)(=O)Oc3c(C(C)C)cccc3C(C)C)CCN(c3ncccn3)CC2)c1	> 10000 nM	> 1000 nM	< 0.3 µg/mL	–
COc1cccc(C2(C(=O)Nc3c(C(C)C)cccc3C(C)C)CCN(c3ccccc3OC)CC2)c1	> 10000 nM	> 1000 nM	–	–
COc1cccc(C2(C(=O)NS(=O)(=O)Oc3c(C(C)C)cccc3C(C)C)CCN(c3nccc(C)n3)CC2)c1	500 nM	> 1000 nM	200 µg/mL (≈ 353 µM)	–
COc1cccc(C2(C(=O)NS(=O)(=O)Oc3c(C(C)C)cccc3C(C)C)CCNCC2)c1	> 10000 nM	> 1000 nM	–	–
COc1cccc(C2(C(=O)NS(=O)(=O)Oc3c(C(C)C)cccc3C(C)C)CCN(c3ncccn3)CC2)c1 [listing 2 of 2 here]	–	–	–	Activity (HepG2 [12]): inactive; Activity (HepG2 [14]): Dose-dependent effect; Activity (Hamster [15]): Dose-dependent effect; Activity (Hamster [16]): Dose-dependent effect
COc1cccc(C2(C(=O)[N-]S(=O)(=O)Oc3c(C(C)C)cccc3C(C)C)CCN(c3ncccn3)CC2)c1.[Na+]	–	–	230 µg/mL	Cmax [17]: 290 ng/mL; AUC(0-t) at 6 h [18]: 1090 ng·h/mL
COc1cccc(C2(C(=O)NS(=O)(=O)Oc3ccccc3C)CCN(c3ccccc3OC)CC2)c1	3880 nM	> 1000 nM	–	–
COc1cccc(C2(C(=O)NS(=O)(=O)Oc3c(C(C)C)cccc3C(C)C)CCN(c3ccccc3OC)CC2)c1 [listing 1 of 2 here]	370 nM	330 nM	–	Activity (Hamster [6]): -10%; Activity (Hamster [7]): -18%; Activity (Hamster [19]): -17%; Activity (Hamster [20]): -25%; Cmax [17]: 13 ng/mL
COc1cccc(C2(C(=O)[N-]S(=O)(=O)Oc3c(C(C)C)cccc3C(C)C)CCN(c3ccccc3OC)CC2)c1.[Na+]	–	–	–	Cmax [17]: 420 ng/mL; AUC(0-t) at 6 h [18]: 1160 ng·h/mL

SMILES	EC25 (HepG2 [1])	IC50 [2]	solubility [13]	further results
COc1cccc(C2(C(=O)NS(=O)(=O)Oc3c(C(C)C)cccc3C(C)C)CCN(c3ncccc3OC)CC2)c1	> 10000 nM	> 1000 nM	–	–
COc1cccc(C2(C(=O)NS(=O)(=O)Oc3c(C(C)C)cccc3C(C)C)CCN(C(C)=O)CC2)c1	> 10000 nM	> 1000 nM	–	–
COc1cccc(C2(C(=O)NS(=O)(=O)Oc3ccccc3)CCN(c3ccccc3OC)CC2)c1	> 10000 nM	> 1000 nM	–	–
COc1cccc(C2(C(=O)NS(=O)(=O)Oc3c(C(C)C)cccc3C(C)C)CCN(c3ccccc3OC)CC2)c1.Cl	–	–	–	Cmax [17]: 300 ng/mL; AUC(0-t) at 6 h [18]: 690 ng·h/mL
COc1cccc(C2(C(=O)NS(=O)(=O)Oc3c(C(C)C)cccc3C(C)C)CCN(C)CC2)c1	> 10000 nM	> 1000 nM	–	–
COc1cccc(C2(C(=O)NS(=O)(=O)Oc3c(C(C)C)cccc3C(C)C)CCN(C(=O)c3ccccc3)CC2)c1	> 10000 nM	> 1000 nM	–	–
CCCCn1c(=O)c(NC(=O)Nc2c(C(C)C)cc(N)cc2C(C)C)c(-c2cccc(OCCCO)c2)c2cccnc21.Cl.O	490 nM	31 nM	–	Activity (Hamster [6]): -29%; Activity (Hamster [7]): -31%
CCOc1cccc(C2(C(=O)NS(=O)(=O)Oc3c(C(C)C)cccc3C(C)C)CCN(c3ncccn3)CC2)c1	3100 nM	–	69 µg/mL (≈ 122 µM)	–
COc1cccc(C2(C(=O)NS(=O)(=O)Oc3c(C(C)C)cccc3C(C)C)CCN(c3ccccc3OC)CC2)c1 [listing 2 of 2 here]	–	–	–	Activity (Hamster [15]): Dose-dependent effect; Activity (Hamster [16]): Dose-dependent effect
COc1cccc(C2(C(=O)NS(=O)(=O)Oc3c(C)cccc3C)CCN(c3ccccc3OC)CC2)c1	> 10000 nM	410 nM	–	–
CCCc1cnc(N2CCC(C(=O)NS(=O)(=O)Oc3c(C(C)C)cccc3C(C)C)(c3cccc(OC)c3)CC2)nc1	> 10000 nM	> 1000 nM	–	–
CCCOc1cccc(C2(C(=O)NS(=O)(=O)Oc3c(C(C)C)cccc3C(C)C)CCN(c3ncccn3)CC2)c1	> 10000 nM	–	< 0.3 µg/mL	–
CC(C)c1cccc(C(C)C)c1OS(=O)(=O)NC(=O)C1(c2cccc(OCCCO)c2)CCN(c2ncccn2)CC1	> 10000 nM	–	> 200 µg/mL	–
COc1cccc(C2(C(=O)NS(=O)(=O)Oc3c(C(C)C)cccc3C(C)C)CCN(c3ncc(Br)cn3)CC2)c1	610 nM	> 1000 nM	< 0.1 µg/mL	–
COc1cccc(C2(C(=O)NS(=O)(=O)Oc3c(C(C)C)cccc3C(C)C)CCN(c3nccc(C(F)(F)F)n3)CC2)c1	> 10000 nM	> 1000 nM	–	–
CC(C)c1cccc(C(C)C)c1OS(=O)(=O)NC(=O)C1(c2cccc(O)c2)CCN(c2ncccn2)CC1	> 10000 nM	–	200 µg/mL (≈ 371 µM)	–
